ChEMBL document CHEMBL1132217, “Syntheses of biotinylated alpha-galactosylceramides and their effects on the immune system and CD1 molecules” (1999)

Legend:
Format in all cases: functional
Mus musculus [1] = organism: Mus musculus; assay: [3H]-TdR uptake measured by spleen cell proliferation assay by adding compound dose of 1 ng/mL
In short: (§1)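 Spleens from female C57BL/6 mice dissociated in RPMI 1640, red cells lysed with Tris NH4Cl, washed three times in PBS. Cells (2.5 × 10^5/well, 10% FCS RPMI 1640) cultured with sample or DMSO vehicle (0.001–0.1%) for 18 h at 37 °C, 5% CO2; [3H]TdR 0.5 μCi/well added, uptake counted by liquid scintillation 8 h later. Mean ± S.D.; p < 0.05 vs vehicle.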

Mus musculus [2] = organism: Mus musculus; assay: [3H]TdR uptake measured by spleen cell proliferation assay by adding compound dose of 100 ng/mL; in short: as §1
Mus musculus [3] = organism: Mus musculus; assay: [3H]TdR uptake measured by spleen cell proliferation assay by adding compound dose of 10 ng/mL; in short: as §1

Compound	Incorporation (Mus musculus [1]) [c.p.m.]	Incorporation (Mus musculus [2]) [c.p.m.]	Incorporation (Mus musculus [3]) [c.p.m.]
CCCCCCCCCCCCCC[C@@H](O)[C@@H](O)[C@H](CO[C@H]1O[C@@H](CO)[C@H](O)[C@H](O)[C@@H]1O)NC(=O)CCCCCCCCCCNC(=O)CCCCCNC(=O)CCCC[C@@H]1SC[C@@H]2NC(=O)N[C@@H]21 (stereo in doubt; form 1)	4811	5463	4833
CCCCCCCCCCCCCCCC[C@H](CO[C@H]1O[C@@H](CO)[C@H](O)[C@H](O)[C@@H]1O)NC(=O)CCCCCCCCCCNC(=O)CCCCCNC(=O)CCCC[C@@H]1SC[C@@H]2NC(=O)N[C@@H]21	4803	9427	5330
CCCCCCCCCCCCCCCCCCCCCCCCCC(=O)N[C@@H](CO[C@H]1O[C@H](CO)[C@H](O)[C@H](O)[C@H]1O)[C@H](O)[C@H](O)CCCCCCCCCCCCCC [RGI-7000]	13499	17636	17438
CCCCCCCCCCCCCCC[C@@H](O)[C@H](CO[C@H]1O[C@@H](CO)[C@H](O)[C@H](O)[C@@H]1O)NC(=O)CCCCCCCCCCNC(=O)CCCCCNC(=O)CCCC[C@@H]1SC[C@@H]2NC(=O)N[C@@H]21	4628	14588	8665
